MC4R antagonist: MC4R antagonists of cAMP signaling, primary screen, cell-based, TR-FRET, antagonist arm of biased-ligand search. inhibition, % at 6.5 µM. MC4R-expressing cells, MTII-stimulated cAMP, LANCE TR-FRET. Melanocortin receptor 4 (Homo sapiens), P32245. actives 0.48% (n = 360,000);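 active means inhibition above its plate's cutoff, the mean of tested wells on that plate plus 3 SD, cut at about 29% in these data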;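 further: 0% = Melanotan II alone and 100% = Melanotan II plus saturating MCL0020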
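Assay system: human MC4R-expressing U2OS cells; reagent: Melanotan II stimulation of cells; dosing: 6.5 µM single dose; timing: compound 30 min, challenge 1 h, detection 1 h; signal: TR-FRET cAMP assay; replicates: one well per compound, no replicates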
NTR1 agonist: agonists of human NTR1, primary screen, imaging, U2OS cells, beta-arrestin-GFP, high content. actives 0.17% (n = 330,000). NTR1-U2OS beta-arrestin-GFP spot imaging, agonist mode. Neurotensin receptor type 1 (Homo sapiens), P30989. activation, % at 20 µM;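 active means activation at or above 40% of the spot to cytoplasm intensity ratio, with at least 20 cells analyzed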;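 further: 0% = DMSO without peptide and 100% = 100 nM NTR1 peptide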
Target sequence (P30989 whole entry, looked up): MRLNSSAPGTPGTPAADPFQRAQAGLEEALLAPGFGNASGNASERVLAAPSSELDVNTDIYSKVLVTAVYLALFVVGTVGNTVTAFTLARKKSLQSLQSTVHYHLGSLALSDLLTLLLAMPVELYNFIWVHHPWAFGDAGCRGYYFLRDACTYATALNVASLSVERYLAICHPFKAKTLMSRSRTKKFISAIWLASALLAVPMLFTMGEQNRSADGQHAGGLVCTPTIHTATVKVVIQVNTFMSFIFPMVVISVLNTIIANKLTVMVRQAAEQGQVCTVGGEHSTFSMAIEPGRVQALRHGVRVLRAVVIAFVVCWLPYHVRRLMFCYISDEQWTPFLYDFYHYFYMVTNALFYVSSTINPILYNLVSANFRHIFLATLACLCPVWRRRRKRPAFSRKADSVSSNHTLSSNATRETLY
NR1D1 modulator: modulators of Rev-erb alpha DNA binding, primary screen, biochemical, FITC-DNA, fluorescence polarization, uHTS. Rev-erbα–FITC-DNA binding, 90 min. actives 0.79% (n = 370,000). Nuclear receptor subfamily 1 group D member 1 (Homo sapiens), P20393. AID 1259318, 2017. activity, % at 10 µM;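 active means activity above about 14%, limit read from the data; passing the limit was not always enough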;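 further: 0% = DMSO wells with 35 nM protein and 100% = DMSO wells with 750 nM protein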
PG9 Ab binder: binders of HIV-1 gp120 antibody PG9, primary screen, biochemical, TR-FRET; HIV-1 gp120 / PG9 antibody interaction; TR-FRET gp120-PG9 antibody binding; inhibition, % at 6.7 µM; actives 0.43% (n = 360,000); in the data active means inhibition above about 8.5%
MC4R ag barr: MC4R agonists recruiting beta-arrestin, primary screen, cell-based, luminescence, agonist arm of biased-ligand search. U2OS MC4R beta-arrestin complementation; percent of melanotan II response, DMSO zero. activation, % at 8.9 µM. actives 0.98% (n = 360,000). AID 540308, 2011;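 active means activation above a per-plate cutoff, the mean activation of sample wells on that plate plus 3 SD, cut at about 8% in these data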
U2OS cAMP counter: nonselective cAMP signaling inhibitors, parental cells, counter-screen for MC4R biased antagonist project, cell-based, TR-FRET, U2OS, forskolin, triplicate; LANCE TR-FRET; AID 602193, 2012; shares compounds with MC4R antagonist; inhibition, % at 6.5 µM; actives 26% (n = 1,600);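 active means mean inhibition over triplicates above the low-control well mean plus 3 SD, set per campaign, cut at about 13% in these data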;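 further: signal is single emission at 671 nm which falls as cellular cAMP rises; 0% = forskolin-stimulated wells and 100% = buffer without forskolin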
MC4R antag conf: MC4R cAMP antagonists, retest, confirmation, cell-based, TR-FRET | shares compounds with MC4R antagonist | MC4R-expressing cells, MTII-stimulated cAMP | inhibition, % at 6.5 µM | actives 27% (n = 1,600) | AID 602195, 2012; in the data active means inhibition above about 29%;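 further: 0% = agonist stimulated wells alone and 100% = agonist stimulated wells plus saturating reference antagonist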
Active calls of the source: *; . = not tested or not shown. Rows were chosen to be rich in hits. Some 2.5% of all compounds tested hit in one or more screens of this group.

SMILES	MC4R antagonist	NTR1 agonist	NR1D1 modulator	PG9 Ab binder	MC4R ag barr	U2OS cAMP counter	MC4R antag conf
O=C(OCc1ccccc1F)c1cnc(Cl)c(Cl)c1	40*	5	-7	-2	-2	25*	38*
O=C(CN1c2ccccc2Sc2ccccc21)NNC(=O)Nc1ccc(Cl)cc1	5	17	5	-4	3	.	.
Cc1ccc(/C=C/C(=O)N2CCN(S(=O)(=O)c3ccc(C)c(C)c3)CC2)o1	38*	1	-2	-1	-1	-2	7
C[C@@H]1CCCN1c1cccc2c1S(=O)(=O)N1CC[C@@H](C1)O2	.	.	2	.	.	.	.
CCCCNC(=O)C[C@H]1C[C@@]2(C(=O)OC)C(=C[C@H](C(C)C)O[C@@H]2C2CC2)N(Cc2ccc(Cl)cc2Cl)C1=O	.	.	2	.	.	.	.
CC(C)(C)c1ccc(C(=O)Nc2sc3c(c2C(=O)O)CCC3)cc1	30*	6	-1	0	0	0	4
N#Cc1c(-c2ccccc2)cc(C2CC2)nc1N	4	0	-4	0	0	.	.
O=c1c2ccccc2n(Cc2ccno2)n1[C@@H](Cc1ccccc1)Cn1cc(C2CCCC2)nn1	.	.	6	.	.	.	.
Cc1cc(C)cc(NCc2cc(=O)oc3cc(-c4ccccc4)c(O)cc23)c1	5	4	0	-2	4	.	.
O=C(Nc1sc2c(c1C(=O)O)CCCC2)c1cccs1	1	1	2	2	-3	.	.
COc1ccc(CN2C(=O)c3ccccc3C2=O)cc1C(=O)O	30*	-1	4	-1	1	3	-3
CCOC(=O)c1c(NC(=O)COC(=O)CCNS(=O)(=O)c2ccccc2)sc(C(=O)NC)c1C	31*	.	6	-2	0	5	5
COC(=O)COc1ccc(S(=O)(=O)N2CCN(c3ccccc3)CC2)cc1	50*	12	4	-2	-2	14*	28
Nc1nc2c(ncn2[C@@H]2O[C@H](C(=O)N[C@@H](Cc3ccccc3)C(=O)NCC3CCCCC3)[C@@H](O)[C@H]2O)c(=O)[nH]1	.	.	-2	0	.	.	.
COc1ccc(CC2(CO)CCN(Cc3cnn(C)c3C)CC2)cc1	30*	2	-6	-2	-1	-3	-14
Cc1ccc(-c2cc(-c3ccc(F)cc3)nc(N)c2C#N)o1	21	0	-1	-1	-2	.	.
CC(=O)Oc1c(C(C)C)cc(N(C(C)=O)c2ccccc2)cc1C(C)C	33*	-1	1	-3	1	0	4
C[C@@H](CO)N(Cc1cn(Cc2ccccc2)nn1)S(=O)(=O)c1ccccc1Br	.	.	-1	.	.	.	.
CN(CC(=O)NCCCc1ccccc1)Cc1ccc(Br)cc1	30*	4	3	0	5	-3	-1
CCOC(=O)C1CCCN(C(=O)c2cccc([N+](=O)[O-])c2C)C1 (stereo unspecified)	32*	1	-2	1	1	-2	4
O=C(Nc1sc2c(c1C(=O)NCC1CCCO1)CCCC2)c1cccs1 (stereo unspecified)	31*	11	3	3	1	3	15
CCc1ccc(NC(=O)C(=O)NCCN2CCN(S(=O)(=O)c3ccccc3)CC2)cc1	32*	0	-2	2	0	4	8
COc1cc(C=NN=c2sc3ccccc3n2C)ccc1OCCO	.	.	7	-1	.	.	.
Cc1cc(OC(C)C(=O)NCc2cccnc2)c2c(C)c(C)c(=O)oc2c1 (stereo unspecified)	-1	0	-7	-1	-2	.	.
Cc1cccc(N2C(=O)C(O)=C(C(=O)c3cccs3)C2c2ccccc2)n1 (stereo unspecified)	30*	2	-2	3	-1	6	17
SMILES	MC4R antagonist	NTR1 agonist	NR1D1 modulator	PG9 Ab binder	MC4R ag barr	U2OS cAMP counter	MC4R antag conf
CC(=O)N1N=C(c2ccccc2)CC1c1cccs1 (stereo unspecified)	29*	-1	2	1	0	-3	-15
Cc1cc(C(=O)O)ccc1-c1ccc(/C=C2\NC(=O)N(Cc3ccccc3Cl)C2=O)o1	37*	2	.	.	1	2	-3
Cc1ccccc1CN1CCC(Oc2ccc(C(=O)N3CCCC3)cc2)CC1	29*	-1	-4	-1	0	0	-3
CC1=NOC(=O)/C1=C/c1ccc(O)cc1	35*	.	3	0	0	-4	-38
COc1ccc(Cn2cc(CN3[C@@H](c4ccccc4)COc4cc(Br)ccc4S3(=O)=O)nn2)cc1	.	.	0	2	.	.	.
O=C(COC(=O)c1ccccc1C(F)(F)F)NC(=O)NCc1ccco1	4	0	-1	-2	0	.	.
CCCc1ccc(OCC(O)CN2CCN(c3ccccc3)CC2)cc1 (stereo unspecified)	5	1	8	1	4	.	.
CCCCCCCCN1C(=O)[C@@H](CC(=O)N2CCCC2)C[C@@]2(C(=O)OC)C1=C[C@H](C(C)C)O[C@@H]2C1CC1	.	.	-1	.	.	.	.
Cc1ccc2oc3c(SCc4nc5ccccc5[nH]4)nc(C)nc3c2c1	-3	4	-4	-3	-1	.	.
CC(C)CNC(=O)COC(=O)CNC(=O)c1cc(Cl)cc([N+](=O)[O-])c1	33*	2	1	-1	-2	17*	32*
O=c1[nH]c(=S)[nH]cc1Oc1ccc(Cl)cc1Cl	36*	2	3	8	1	3	2
CC(C)(C)C(=O)NC(=S)Nc1sc2c(c1C(N)=O)CCC2	22	1	-4	1	0	.	.
Cc1cc(C(=O)c2ccc(Cl)cc2)c(NC(=O)CCl)s1	41*	6	3	-2	0	24*	65*
Cc1ccccc1COc1cccc(/C=N/NC(=O)c2nnn(-c3nonc3N)c2C)c1	32*	6	0	3	4	3	9
CCOC(=O)C1=C(C)N=c2s/c(=C/c3ccc(OCC(=O)O)cc3)c(=O)n2C1c1ccc(F)cc1 (stereo unspecified)	30*	3	5	-1	0	2	-5
